Reference: paper PMC6487859 (Journal of the American Chemical Society, 2018)
pIC50: −log10 of the molar value.

Key:
CDK12/13 = conditions: live HeLa S3 cells, 4 h; cyclin K as proxy
PRKCQ [1] = target: T1, PRKCQ (Homo sapiens, UniProt Q04759); assay: target engagement pulldown, live HeLa S3 cells, THZ1-DTB; format: cell-based; conditions: 4 h, Western blot
PKN3 [2] = target: T2, PKN3 (Homo sapiens, UniProt Q6P5Z2); assay: as above; format: cell-based; conditions: 4 h, Western blot
CDK7 [3] = target: T3, CDK7 (Homo sapiens, UniProt P50613); assay: as above; format: cell-based; conditions: 4 h, Western blot
PKN3 [4] = target: T2, PKN3; assay: in vitro PKN3 kinase assay; format: biochemical; conditions: for time-dependent inhibition of PKN3: fixed inhibitor concentration 1 μM, preincubation 0 to 120 min
Method in brief: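 Enzyme was preincubated with test compound 30 min, then reacted 30 min at RT with 68 µM ATP plus 1 µCi [γ-32P]ATP. TCA stop, phosphocellulose capture, phosphoric-acid washes, scintillation counting. IC50 came from a 7-point dose-response. Time course used 1 µM compound with 0–120 min preincubation.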

CYP1B1 = target: T4, CYP1B1 (Homo sapiens, UniProt Q16678); assay: CITe-Id, HeLa S3 lysates, THZ1-DTB; format: binding; conditions: competition with 2 μM THZ1-DTB
T4 sequence (Q16678 1-543): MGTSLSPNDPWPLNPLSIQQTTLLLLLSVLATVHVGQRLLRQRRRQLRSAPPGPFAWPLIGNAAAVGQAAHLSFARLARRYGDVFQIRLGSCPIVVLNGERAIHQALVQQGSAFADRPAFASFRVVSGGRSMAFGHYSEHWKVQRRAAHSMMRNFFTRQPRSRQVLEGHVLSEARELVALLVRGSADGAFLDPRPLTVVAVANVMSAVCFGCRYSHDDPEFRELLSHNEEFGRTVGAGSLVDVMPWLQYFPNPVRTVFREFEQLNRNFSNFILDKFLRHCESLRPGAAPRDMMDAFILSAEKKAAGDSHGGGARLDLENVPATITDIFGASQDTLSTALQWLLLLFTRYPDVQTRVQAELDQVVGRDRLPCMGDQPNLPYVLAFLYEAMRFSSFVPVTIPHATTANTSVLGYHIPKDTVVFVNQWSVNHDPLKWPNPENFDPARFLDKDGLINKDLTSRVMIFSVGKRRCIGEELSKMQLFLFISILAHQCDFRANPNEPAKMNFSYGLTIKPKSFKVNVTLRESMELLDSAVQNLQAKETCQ
Method in brief: (§1)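 Precleared on streptavidin resin 1 h at 4 °C, split four ways. DMSO or rising test-compound doses for 1 h at RT, then 2 µM desthiobiotin probe at 4 °C for 18 h. Urea denaturation, DTT/IAA, tryptic digest. Streptavidin-enriched probe peptides were iTRAQ-labelled for RP-SAX-RP LC–MS/MS. Slope of reporter ratios (vs DMSO) against concentration scored each cysteine. Hits exceeded 2 SD over the mean of 527 sites; biological replicates.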

[5] = target: glycogen synthase kinase 3B (GSK3B) at C14 (Homo sapiens, UniProt P49841); assay: CITe-Id, HeLa S3 lysates, THZ1-DTB; format: binding; conditions: competition with 2 μM THZ1-DTB
Method in brief: as §1

PKN3 at C840 = PKN3 at C840 (Homo sapiens, UniProt Q6P5Z2); assay: CITe-Id, HeLa S3 lysates, THZ1-DTB; format: binding; conditions: competition with 2 μM THZ1-DTB
Method in brief: as §1

[6] = target: protein kinase C theta (PRKCQ) at C661 (Homo sapiens, UniProt Q04759); assay: CITe-Id, HeLa S3 lysates, THZ1-DTB; format: binding; conditions: competition with 2 μM THZ1-DTB
Method in brief: as §1

CDK13 = CDK13 (Homo sapiens, UniProt Q14004); assay: CITe-Id, HeLa S3 lysates, THZ1-DTB; format: binding; conditions: competition with 2 μM THZ1-DTB
Method in brief: as §1

CDK7 [7] = target: T3, CDK7; assay: CITe-Id, HeLa S3 lysates, THZ1-DTB; format: binding; conditions: competition with 2 μM THZ1-DTB
Method in brief: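 Aliquots pretreated with DMSO or increasing test compound concentrations for 1 h at RT, then 2 μM desthiobiotin probe for 18 h at 4 °C. Denatured, reduced, alkylated, trypsin-digested; probe peptides streptavidin-enriched, iTRAQ-labelled, LC–MS/MS. Cysteine reporter ratios versus the DMSO channel were regressed against concentration, and the slope was taken as the dose response.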

CDK12 = CDK12 (Homo sapiens, UniProt Q9NYV4); assay: CITe-Id, HeLa S3 lysates, THZ1-DTB; format: binding; conditions: competition with 2 μM THZ1-DTB
Method in brief: as §1

PRKCQ [8] = target: T1, PRKCQ; assay: SelectScreen kinase assay; format: biochemical; conditions: 10-dose titration
PKN3 [9] = target: T2, PKN3; assay: PKN3 in vitro phosphorylation of candidate substrate synthetic peptides; format: biochemical; conditions: pretreatment 1 μM for 30 min
Method in brief: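 Recombinant PKN3 (25 ng) was preincubated with test compound at 1 μM for 30 min. Reactions ran 1 h at 37 °C and were stopped with 1% acetic acid. Peptides were desalted and read by MALDI TOF/TOF. Percent phosphorylation was inferred from the loss of unphosphorylated signal against a no-ATP control; four replicates.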

[10] = tested on: cysteine residues across the proteome; assay: CITe-Id proteome-wide, HeLa S3 lysates; format: binding, human
Method in brief: as §1

T2 sequence (Q6P5Z2 whole entry): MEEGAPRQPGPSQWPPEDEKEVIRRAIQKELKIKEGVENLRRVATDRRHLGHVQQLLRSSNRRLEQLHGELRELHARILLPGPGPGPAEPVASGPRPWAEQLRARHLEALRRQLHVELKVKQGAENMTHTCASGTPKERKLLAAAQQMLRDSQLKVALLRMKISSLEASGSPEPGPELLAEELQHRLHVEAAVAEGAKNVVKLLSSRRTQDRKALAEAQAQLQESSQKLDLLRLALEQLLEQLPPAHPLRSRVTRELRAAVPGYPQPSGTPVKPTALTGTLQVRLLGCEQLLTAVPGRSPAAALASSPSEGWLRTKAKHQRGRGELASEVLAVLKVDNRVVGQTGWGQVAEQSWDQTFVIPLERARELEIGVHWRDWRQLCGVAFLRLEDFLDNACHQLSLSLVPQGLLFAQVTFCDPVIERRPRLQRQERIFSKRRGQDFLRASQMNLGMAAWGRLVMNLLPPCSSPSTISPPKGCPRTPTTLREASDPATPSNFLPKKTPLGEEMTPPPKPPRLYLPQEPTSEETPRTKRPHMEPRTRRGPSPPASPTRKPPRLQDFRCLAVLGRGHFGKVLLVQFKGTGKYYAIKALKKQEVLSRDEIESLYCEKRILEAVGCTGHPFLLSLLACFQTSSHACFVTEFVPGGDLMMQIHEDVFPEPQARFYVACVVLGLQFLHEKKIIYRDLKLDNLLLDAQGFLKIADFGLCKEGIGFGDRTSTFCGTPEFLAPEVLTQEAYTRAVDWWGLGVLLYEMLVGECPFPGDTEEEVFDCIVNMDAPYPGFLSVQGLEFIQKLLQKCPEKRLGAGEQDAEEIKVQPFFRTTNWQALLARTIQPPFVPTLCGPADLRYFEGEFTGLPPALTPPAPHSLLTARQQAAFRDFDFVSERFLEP
T3 sequence (P50613 2-346 limits assumed): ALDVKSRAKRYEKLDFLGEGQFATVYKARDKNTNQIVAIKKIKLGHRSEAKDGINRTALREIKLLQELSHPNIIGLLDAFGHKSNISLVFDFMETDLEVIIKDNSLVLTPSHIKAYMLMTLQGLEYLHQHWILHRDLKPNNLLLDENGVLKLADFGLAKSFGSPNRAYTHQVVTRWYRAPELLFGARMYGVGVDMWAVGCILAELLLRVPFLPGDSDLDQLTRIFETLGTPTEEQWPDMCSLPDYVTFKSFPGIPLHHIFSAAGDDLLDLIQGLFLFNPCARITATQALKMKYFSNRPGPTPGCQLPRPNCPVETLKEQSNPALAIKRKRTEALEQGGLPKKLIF
T3 sequence (P51946 whole entry partner): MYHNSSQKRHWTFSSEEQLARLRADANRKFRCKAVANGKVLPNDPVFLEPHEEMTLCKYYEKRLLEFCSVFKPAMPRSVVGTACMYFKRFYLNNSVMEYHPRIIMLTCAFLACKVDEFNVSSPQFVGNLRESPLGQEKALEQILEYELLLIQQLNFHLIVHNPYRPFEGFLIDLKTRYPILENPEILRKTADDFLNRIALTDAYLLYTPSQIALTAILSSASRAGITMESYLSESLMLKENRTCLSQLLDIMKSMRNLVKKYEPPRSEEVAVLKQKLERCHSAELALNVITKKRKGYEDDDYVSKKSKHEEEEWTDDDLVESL
T3 sequence (P51948 whole entry partner): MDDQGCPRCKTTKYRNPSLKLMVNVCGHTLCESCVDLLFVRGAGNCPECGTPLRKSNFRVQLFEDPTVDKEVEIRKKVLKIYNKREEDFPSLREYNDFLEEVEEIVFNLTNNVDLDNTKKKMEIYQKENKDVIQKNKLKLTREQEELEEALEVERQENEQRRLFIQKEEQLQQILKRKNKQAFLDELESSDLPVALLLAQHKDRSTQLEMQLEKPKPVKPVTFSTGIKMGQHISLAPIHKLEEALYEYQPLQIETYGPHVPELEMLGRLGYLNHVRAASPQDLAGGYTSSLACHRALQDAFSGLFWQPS
T1 sequence (Q04759 whole entry): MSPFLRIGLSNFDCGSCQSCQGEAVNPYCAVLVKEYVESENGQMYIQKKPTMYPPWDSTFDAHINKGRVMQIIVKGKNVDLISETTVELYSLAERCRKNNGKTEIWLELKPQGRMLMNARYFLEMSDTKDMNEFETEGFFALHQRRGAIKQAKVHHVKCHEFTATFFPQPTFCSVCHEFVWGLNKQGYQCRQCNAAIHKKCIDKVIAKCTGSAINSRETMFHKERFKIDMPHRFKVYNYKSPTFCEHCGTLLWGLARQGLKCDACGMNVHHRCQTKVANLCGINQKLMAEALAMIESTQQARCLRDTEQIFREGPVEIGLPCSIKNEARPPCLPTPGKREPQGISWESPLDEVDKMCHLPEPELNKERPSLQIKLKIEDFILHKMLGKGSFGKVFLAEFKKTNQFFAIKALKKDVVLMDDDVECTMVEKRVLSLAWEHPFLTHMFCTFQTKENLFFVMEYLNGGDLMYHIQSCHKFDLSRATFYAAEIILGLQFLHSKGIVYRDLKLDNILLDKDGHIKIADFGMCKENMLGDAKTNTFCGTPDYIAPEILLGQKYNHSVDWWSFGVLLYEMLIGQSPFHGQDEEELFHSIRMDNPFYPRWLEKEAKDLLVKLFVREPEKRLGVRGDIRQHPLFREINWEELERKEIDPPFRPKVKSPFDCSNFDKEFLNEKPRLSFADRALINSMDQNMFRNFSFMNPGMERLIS
Chain of protein kinase C theta (PRKCQ) at C661 (Q04759 whole entry): as above
Chain of glycogen synthase kinase 3B (GSK3B) at C14 (P49841 whole entry): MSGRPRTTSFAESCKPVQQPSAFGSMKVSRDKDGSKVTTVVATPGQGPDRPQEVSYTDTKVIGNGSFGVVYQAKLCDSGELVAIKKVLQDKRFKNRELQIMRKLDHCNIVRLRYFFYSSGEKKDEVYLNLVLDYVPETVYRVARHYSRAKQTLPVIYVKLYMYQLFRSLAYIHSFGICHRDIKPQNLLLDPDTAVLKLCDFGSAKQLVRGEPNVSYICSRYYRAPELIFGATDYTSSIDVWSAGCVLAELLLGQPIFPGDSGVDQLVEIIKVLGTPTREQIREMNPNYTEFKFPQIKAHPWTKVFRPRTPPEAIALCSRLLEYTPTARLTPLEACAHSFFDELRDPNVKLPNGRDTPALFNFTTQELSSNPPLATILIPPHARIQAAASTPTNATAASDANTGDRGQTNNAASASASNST
Chain of PKN3 at C840 (Q6P5Z2 whole entry): as the sequence (Q6P5Z2 whole entry) above

| Structure (SMILES) | competition for CDK12/13 against THZ1-DTB pulldown (CDK12/13) | competition for PRKCQ against THZ1-DTB pulldown (PRKCQ [1]) | competition for PKN3 against THZ1-DTB pulldown (PKN3 [2]) | competition for CDK7 against THZ1-DTB pulldown (CDK7 [3]) | time-dependent inhibition of PKN3 (PKN3 [4]) | potency against PKN3 relative to THZ1 (fold less potent) (PKN3 [4]; fixed time-point format) | competitive dose-response at CYP1B1 (CYP1B1) | competitive dose-response at GSK3B C14 [5] | competitive dose-response at PKN3 C840 (PKN3 at C840) | competitive dose-response at PRKCQ C661 [6] | competitive dose-response at CDK13 cysteine (CDK13) | competitive dose-response at CDK7 cysteine (CDK7 [7]) | competitive dose-response at CDK12 cysteine (CDK12) | potency against PRKCQ (PRKCQ [8]) | PKN3-mediated phosphorylation of EXOC2 (S432) peptide (PKN3 [9]) | PKN3-mediated phosphorylation of LAD1 (S375) peptide (PKN3 [9]) | number of cysteine residues with dose-dependent competitive binding [10] | pIC50 (PKN3 [4]; read-out: IC50 against PKN3, fixed time-point format, 30 min preincubation) |
| --- | --- | --- | --- | --- | --- | --- | --- | --- | --- | --- | --- | --- | --- | --- | --- | --- | --- | --- |
| CN(C)CCCC(=O)Nc1ccc(C(=O)Nc2cccc(Nc3ncc(Cl)c(-c4c[nH]c5ccccc45)n3)c2)cc1 [THZ1-R] | competed poorly | competed poorly | competed poorly | competed poorly | did not show time-dependent inhibition | more than 50 fold |  |  |  |  |  |  |  |  |  |  |  |  |
| CN(C)C/C=C/C(=O)Nc1ccc(C(=O)N2CCC[C@@H](Nc3ncc(Cl)c(-c4c[nH]c5ccccc45)n3)C2)cc1 [THZ531] |  |  |  |  |  |  | little or no reactivity | gaining some activity | little or no reactivity | little or no reactivity |  |  |  |  |  |  |  |  |
| CN(C)C/C=C/C(=O)Nc1ccc(C(=O)Nc2cccc(Nc3ncc(Cl)c(-c4c[nH]c5ccccc45)n3)c2)cc1 [THZ1] |  |  |  | strong competition | time dependent |  |  | dose-dependent THZ1 competitive binding | dose-dependent THZ1 competitive binding | dose-dependent THZ1 competitive binding | dose-dependent competitive binding | dose-dependent competitive binding | dose-dependent competitive binding | weak potency | partially blocked | partially blocked | eight | 7.14 |
